Reference: ChEMBL document CHEMBL4184175, “Design, synthesis and biological evaluation of novel indole-xanthendione hybrids as selective estrogen receptor modulators” (Bioorg Med Chem, 2018)
Activity calls are given as the source filed them. No cut-off for these calls is given here.

Key:
T47D [1] = assay: Antiproliferative activity against human T47D cells after 48 hrs by MTT assay
Estrogen receptor = biological target: T1, Estrogen receptor (Homo sapiens, UniProt P03372); assay: Displacement of Fluormone-tagged ES2 from human recombinant ERalpha after 2 hrs by fluorescence polarization assay
T1 sequence (P03372 whole entry): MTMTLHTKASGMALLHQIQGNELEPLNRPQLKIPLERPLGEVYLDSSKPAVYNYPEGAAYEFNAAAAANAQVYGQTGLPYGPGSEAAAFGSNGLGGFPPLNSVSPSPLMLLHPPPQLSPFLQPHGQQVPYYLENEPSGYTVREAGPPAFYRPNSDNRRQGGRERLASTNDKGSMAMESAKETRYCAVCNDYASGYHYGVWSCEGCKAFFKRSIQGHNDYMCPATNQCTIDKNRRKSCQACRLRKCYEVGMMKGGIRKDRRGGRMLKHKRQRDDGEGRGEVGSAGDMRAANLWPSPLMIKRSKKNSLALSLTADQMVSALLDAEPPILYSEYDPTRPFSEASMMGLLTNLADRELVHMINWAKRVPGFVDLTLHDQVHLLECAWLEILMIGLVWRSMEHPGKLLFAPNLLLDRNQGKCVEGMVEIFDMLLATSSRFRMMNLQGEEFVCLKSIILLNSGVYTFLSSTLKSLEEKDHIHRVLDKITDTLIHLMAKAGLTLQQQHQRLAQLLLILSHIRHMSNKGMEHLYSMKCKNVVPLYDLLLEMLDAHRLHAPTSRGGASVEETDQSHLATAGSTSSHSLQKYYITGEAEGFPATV

PBMC = assay: Cytotoxicity against human PBMC assessed as reduction in cell viability at 100 uM after 48 hrs by MTT assay; type: cell-based
In short: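 PBMCs isolated from human whole blood after RBC lysis, kept in RPMI-1640 with 10% FBS at 37 °C, 5% CO2; about 10^4 cells/well. MTT read-out as for T47D: 48 h exposure in FBS-free medium, MTT 0.5 mg/ml for 4 h, acidified DMSO, absorbance 570/620 nm, viability versus control.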

MCF7 = assay: Antiproliferative activity against human MCF7 cells; type: functional
T47D [2] = assay: Downregulation of ERalpha protein level in human T47D cells at 15 uM after 48 hrs by Western blot method relative to control; type: functional
In short: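 T47D cells grown in RPMI-1640 with 10% heat-inactivated FBS at 37 °C, 5% CO2, then exposed to 15 uM for 48 h. Lysis in modified RIPA (50 mM Tris-HCl pH 7.4, 1% NP-40, protease inhibitors); protein measured by Bradford. 50 ug run on 10% SDS-PAGE, then nitrocellulose. Rabbit anti-ER-alpha (HC-20) at 4 °C overnight, HRP secondary, ECL. Densitometry normalised to beta-actin versus untreated cells; three experiments.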

[3] = biological target: T2, Estrogen receptor (Homo sapiens) (UniProt P03372); assay: Binding affinity to ERalpha in human T47D cells assessed as downregulation of ERalpha mRNA level at 15 uM after 482 hrs by RT-PCR assay relative to control; type: cell-based; conditions: in the assay text read “48 hrs” for “482 hrs”
T2 sequence (whole entry): T1 sequence (P03372 whole entry)
In short: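 T47D treated with 15 µM for 48 h; total RNA extracted with TRIzol, quality checked, converted to cDNA. ER-α amplified with gene-specific primers alongside GAPDH as loading control; products run on 1.2% agarose with EtBr and quantified by densitometry, normalised to GAPDH, relative to untreated cells; three independent experiments.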

[4] = Drug uptake in human T47D cell nucleus at 15 uM after 24 to 48 hrs by DAPI staining based confocal laser scanning microscopic method; type: ADME, subcellular
[5] = Drug uptake in human T47D cell cytosol at 15 uM after 24 hrs by DAPI staining based confocal laser scanning microscopic method; type: ADME, subcellular
[6] = biological target: T2, Estrogen receptor (Homo sapiens); assay: Displacement of Fluormone-tagged ES2 from human recombinant ERalpha up to 1000 nM after 2 hrs by fluorescence polarization assay
In short: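 Fluorescence polarization competition: DMSO serial dilutions of compound mixed 1:1 with human recombinant ER-α/Fluormone complex, at least 2 h at room temperature protected from light; excitation 535 nm, emission 590 nm. Controls: buffer with 4% DMSO (maximum), oestradiol (minimum), free tracer. Percent inhibition fitted by nonlinear regression; IC50 = half displacement of bound ligand.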

[7] = Drug uptake in human T47D cell plasma membrane at 15 uM after 24 hrs by DAPI staining based confocal laser scanning microscopic method; type: ADME, cell membranes

SMILES	IC50 (T47D [1]) [µM]	IC50 (Estrogen receptor) [µM]	Activity (PBMC)	other results
Cc1c(-c2ccc(O)cc2)n(Cc2ccc(OCCN3CCCCCC3)cc2)c2ccc(O)cc12 [BAZEDOXIFENE]	16.4			
CC1CC(=O)C2=C(C1)OC1=C(C(=O)CC(C)C1)C2c1cc2ccccc2n1Cc1ccccc1 (stereo unspecified)		0.482	Non-Toxic	
CC1(C)CC(=O)C2=C(C1)OC1=C(C(=O)CCC1(C)C)C2c1cc2ccccc2n1Cc1ccccc1 (stereo unspecified)	19.3	0.587	Non-Toxic	
CC1(C)CC(=O)C2C(C1)Oc1ccc3ccccc3c1C2c1ccc(O)cc1 (stereo unspecified)				Activity (MCF7): 6.7 µg/mL
CC1(C)CCC(=O)C2=C1OC1=C(C(=O)CCC1)C2c1cc2ccccc2n1Cc1ccccc1 (stereo unspecified)	16.5	0.055	Non-Toxic	Activity (T47D [2]): 32.18%; Activity [3]: 54.3%; Drug uptake [4]: Not Active; Drug uptake [5]: Active
CC1(C)CCC(=O)C2=C1OC1=C(C(=O)CCC1(C)C)C2c1cc2ccccc2n1Cc1ccccc1			Non-Toxic	inhibition [6]: inactive
O=c1[nH]c2c(c(=O)[nH]1)C(c1cc3ccccc3n1Cc1ccccc1)c1c([nH]c(=O)[nH]c1=O)O2	22.1	0.0611	Non-Toxic	
CC1CC(=O)C2=C(C1)OC1=C(C(=O)CC(C)(C)C1)C2c1cc2ccccc2n1Cc1ccccc1 (stereo unspecified)	19.8	0.0266	Non-Toxic	
CC1(C)CC(=O)C2=C(C1)OC1=C(C(=O)CC(C)(C)C1)C2c1cc2ccccc2n1Cc1ccccc1	24.6	0.0608	Non-Toxic	
CC/C(=C(\c1ccccc1)c1ccc(OCCN(C)C)cc1)c1ccccc1 [TAMOXIFEN]				Activity (MCF7): 10 µg/mL
CC1CC(=O)C2=C(C1)OC1=C(C(=O)CCC1)C2c1cc2ccccc2n1Cc1ccccc1 (stereo unspecified)	17.9	0.0166	Non-Toxic	Activity (T47D [2]): 31.06%; Activity [3]: 29.7%; Drug uptake [4]: Not Active; Drug uptake [7]: Active
O=C1CC(c2ccccc2)CC2=C1C(c1cc3ccccc3n1Cc1ccccc1)C1=C(CC(c3ccccc3)CC1=O)O2 (stereo unspecified)			Non-Toxic	inhibition [6]: inactive
Oc1nc(S)nc2c1C(c1cc3ccccc3n1Cc1ccccc1)c1c(O)nc(S)nc1O2			Non-Toxic	inhibition [6]: inactive
O=C1CCC2=C1C(c1cc3ccccc3n1Cc1ccccc1)C1=C(CCC1=O)O2	25	0.0512	Non-Toxic	
CC1CC(=O)C2=C(C1)OC1=C(C(=O)CCC1(C)C)C2c1cc2ccccc2n1Cc1ccccc1 (stereo unspecified)	20.9	0.356	Non-Toxic	
CC1(C)CC(=O)C2=C(C1)OC1=C(C(=O)CCC1)C2c1cc2ccccc2n1Cc1ccccc1 (stereo unspecified)	23.5	0.0184	Non-Toxic	
